What was measured:
CHO = test: Cytotoxicity against CHO cells assessed as cell growth after 48 hrs incubation by MTS assay in presence of 1 mM aminoguanidine; type: cell-based; settings: Cricetulus griseus
Method in brief: (§1)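 CHO and polyamine-transport-deficient CHO-MG* cells pretreated 24 h with 1 mM aminoguanidine, then exposed to compound for 48 h at 37 °C. Triplicate. IC50 taken as 50% growth inhibition. PTS selectivity expressed as the CHO-MG*/CHO IC50 ratio.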

[1] = Antimigratory activity against human L3.6PL cells assessed as cell migration inhibition at 0.6 uM after 48 hrs incubation by wound healing assay in presence of 250 uM aminoguanidine treated 24 hrs prior compound addition; type: functional
[2] = Antimigratory activity against human L3.6PL cells assessed as cell migration inhibition at 2 uM after 48 hrs incubation by wound healing assay in presence of 250 uM aminoguanidine treated 24 hrs prior compound addition; type: functional
polyamine transporter = test: Selectivity ratio of IC50 for polyamine transporter deficient CHO-MG cells to IC50 for CHO cells by MTS assay; type: ADME, cell-based, Cricetulus griseus; settings: chinese hamster, polyamine transporter deficient CHO-MG cells and CHO cells; read-out: Ratio IC50; method in brief: as §1
CHO-MG = test: Cytotoxicity against polyamine transporter deficient CHO-MG cells assessed as cell growth after 48 hrs incubation by MTS assay in presence of 1 mM aminoguanidine; type: ADME, cell-based; settings: Cricetulus griseus; method in brief: as §1
[3] = Cytotoxicity against human L3.6PL cells assessed as inhibition of cell growth after 48 hrs incubation by MTS assay in presence of 250 uM aminoguanidine treated 24 hrs prior compound addition; type: functional, cell-based; settings: for IC50: Homo sapiens, L3.6pl
Method in brief: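 L3.6pl cells pretreated 24 h with 250 μM aminoguanidine, then incubated with compound for 48 h at 37 °C. Triplicate. IC50 is the concentration giving 50% growth inhibition and IC5 the concentration giving 5% inhibition, both versus untreated control.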

L3.6pl = test: Antimigratory activity against human L3.6PL cells assessed as cell migration inhibition after 48 hrs incubation by wound healing assay in presence of 250 uM aminoguanidine treated 24 hrs prior compound addition; type: functional, cell-based
[4] = Antimigratory activity against human L3.6PL cells assessed as cell migration inhibition at 1 uM after 48 hrs incubation by wound healing assay in presence of 250 uM aminoguanidine treated 24 hrs prior compound addition; type: functional

Row | Compound | IC50 (CHO) | inhibition (INH) [1] | inhibition (INH) [2] | selectivity ratio (polyamine transporter) | IC50 (CHO-MG) | IC5 [3] | IC50 [3] | inhibition (L3.6pl) | inhibition (INH) [4]
1 | Cl.NCCCNCCCNC1CCCCCCCCCCCCCC1 | 2.84 µM | 19.3% | 32.9% | 2.1 | 5.95 µM | 2 µM | 2800 nM |  | 
2 | Cl.NCCCCNCCCCNC1CCCCCCCCCCCCCC1 | 4.53 µM |  |  | 1 | 5.18 µM | 2 µM | 2800 nM |  | 
3 | Cl.NCCCCNCCCCNCC1CCCCCCCCCCCCCC1 | 47.8 µM |  |  | 1 | 45.5 µM | 40 µM | 48700 nM | Dose-dependent effect | 
4 | Cl.NCCCCNCCCCN1CCCCCCCCCCCCCC1 | 4.38 µM | 16.7% |  | 1 | 4.67 µM | 1 µM | 1800 nM |  | 29.6%

Source: ChEMBL document CHEMBL3259541, “Synthesis and biological evaluation of antimetastatic agents predicated upon dihydromotuporamine C and its carbocyclic derivatives” (J Med Chem, 2014)
